The results in this text go back to ChEMBL document CHEMBL1122480, “Synthesis and pharmacological studies of 4,4-disubstituted piperidines: a new class of compounds with potent analgesic properties” (J Med Chem, 1983).

SMILES strings stand for the structures.

By ED50 is commonly meant the midpoint of the dose-response relation. A word on the IC50: it is the concentration at which inhibition is half-maximal.

For assay [1], the system named is Mus musculus. Nature of the assay: Analgesic activity using PQW test, oral administration. The assay is classed as functional. Conditions: Mus musculus, po; read-out: ED50. The method in brief: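 Oral drug in mice, followed by phenylbenzoquinone-induced writhing. Analgesia is scored as fewer abdominal contractions in a group of five animals than in a control group. ED50 is the dose that reduces contractions by 50%, estimated graphically by the Litchfield method. Otherwise the percentage of animals showing analgesia is given.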

In assay [2] the test system is Mus musculus. Nature of the assay: Analgesic activity in tail flick test, oral administration. Format: functional. The method in brief:
(§1)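 Mouse tail-flick test against a noxious heat stimulus (D'Amour–Smith method), with drug given by the stated route. […] Where no exact ED50 was obtained, the percentage of animals showing analgesia is reported.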
A general note: In hot-plate and tail-flick tests a longer latency is read as antinociception.

For assay [3], the system named is Mus musculus. In words: Analgesic activity in tail flick test, subcutaneous administration. The assay is classed as functional. The method in brief: as §1
In assay [4] the test system is Mus musculus. Nature of the assay: 5 HTP (5-hydroxytryptophan) antagonism in mouse 0.5 hr after subcutaneous administration (0.01-0.3 dose range). Particulars: sc. The assay is classed as functional. The gist of the method: (§2)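 Mice received drug sc over the stated dose range, then DL-5-hydroxytryptophan to induce head twitches. ED50 is the dose that cut the mean number of head twitches by 50% versus a saline-treated control group (N = 5-10). It was estimated graphically by the Litchfield method.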

Assay [5] concerns the target T1, Opioid receptor (Rattus norvegicus, UniProt P33533+P34975+P33535). In words: Inhibition of [3H]naloxone binding to rat brain membrane with 100 mM NaCl.
For assay [6], the target named is T1, Opioid receptor. In words: Inhibition of [3H]-Naloxone binding to rat brain membrane without NaCl.
Assay [7] addresses T2, Serotonin (5-HT) receptor (Homo sapiens) (UniProt P30939+P41595+Q13639+P28222+P46098+P08908+P28221+P28223+P28335+P28566+P34969+P50406+P47898+A5X5Y0+O95264+Q70Z44+Q8WXA8). In words: Serotonin antagonism in guinea pig 0.5 hr after oral administration. Particulars: Cavia porcellus; target entry is the homologue from another species. Format: functional, organism-based. The gist of the method: (§3)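 Guinea pigs were protected against a lethal serotonin dose, per the cited Roemer and Weidmann method. Test substance was given subcutaneously or orally, as named in each line. Protection was assessed at the stated interval after dosing (0.5, 6 or 24 h). ED50 (mg/kg) was estimated graphically by the Litchfield method.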

Assay [8] deals with T2, Serotonin (5-HT) receptor (Homo sapiens). Nature of the assay: Serotonin antagonism in guinea pig 0.5 hr after subcutaneous administration. Format: functional, organism-based. Conditions: Cavia porcellus; target entry is the homologue from another species. The gist of the method: as §3
The target is the same in assay [9]. In words: Serotonin antagonism in guinea pig 24 hr after oral administration. The assay is classed as functional, organism-based. Conditions: Cavia porcellus; target entry is the homologue from another species. The method in brief:
as §3

Assay [10] has the same target. In words: Serotonin antagonism in guinea pig 24 hr after subcutaneous administration. Format: functional, organism-based. Conditions: Cavia porcellus; target entry is the homologue from another species. The method in brief:
as §3

Assay [11] shares this target. Nature of the assay: Serotonin antagonism in guinea pig 6 hr after oral administration. Format: functional, organism-based. Conditions: Cavia porcellus; target entry is the homologue from another species. The method in brief: as §3
For assay [12] the target is unchanged. Nature of the assay: Serotonin antagonism in guinea pig 6 h after subcutaneous administration. The assay is classed as functional, organism-based. Conditions: Cavia porcellus; target entry is the homologue from another species. The method in brief:
as §3

Assay [13] relates to Mus musculus. Nature of the assay: 5 HTP (5-hydroxytryptophan) antagonism in mouse 0.5 h after subcutaneous administration (0.03-0.1 dose range). Format: functional. Conditions: sc. The method in brief:
as §2

Consider `CC(C(=O)N(C)C1CCCCC1)C1(O)CCN(CCc2ccccc2Cl)CC1.O=C(O)/C=C\C(=O)O` (stereo in doubt; 15), for which the ED50 in the assay on Mus musculus [1] was found to be 10.8 mg/kg; in the assay with Mus musculus [2], 22 mg/kg; with Mus musculus [3], 3.2 mg/kg; in the assay on Mus musculus [4] it was 0.07 mg/kg. The figures for the IC50 at Opioid receptor [5] and on Opioid receptor [6] were 450 nM and 45 nM, respectively.

As for `CN(C(=O)C(C)(C)C1(O)CCN(CCc2ccccc2Cl)CC1)C1CCCCC1` [PIPRADIMADOL], the ED50 is 26 mg/kg in the assay on Mus musculus [1]; > 100 mg/kg in the assay on Mus musculus [2] (Mus musculus, Tail, po, read-out: ED50); 21 mg/kg in the assay on Mus musculus [3] (Mus musculus, Tail, sc, read-out: ED50); 0.103 mg/kg in [7]; 0.055 mg/kg in [8]; 0.135 mg/kg in assay [9]. The ED50 was > 0.1 mg/kg in assay [10], 0.14 mg/kg in [11], 0.05 mg/kg in assay [12] and 0.1 mg/kg with Mus musculus [13]. For the same compound, the values for the IC50 at Opioid receptor [5] and on Opioid receptor [6] were 825 nM and 550 nM, respectively.
